Assay [1] deals with bloodstream form T. brucei (strain 427). The assay can be described thus: T. brucei culturing and drug test. In kind it is cell-based, Trypanosoma brucei. The note with it: for Trypanocidal activity (in words): at concentrations up to 5 mg mL^−1; for Trypanocidal properties (in words): bloodstream form T. brucei. The procedure, abridged:
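Parasites were kept at 37 °C in modified Iscove's medium (pH 7.4) and grown for 48 h with a range of test compound concentrations. Cell density at each concentration was counted by hemocytometer and expressed as percent of untreated control growth. Concentrations giving 50% and 90% growth inhibition (IC₅₀, IC₉₀) were determined. Run in triplicate.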

Another assay relates to NMDA receptors. Type of assay: cell-based. The note with it: for NMDA receptor antagonism (in words): cerebellar granule neurons, glutamate or NMDA 100 μM + glycine 10 μM.
Another assay has as its system Reovirus-1. In kind it is cell-based. Conditions: microscopy and MTS assay. A general note: Tetrazolium assays rely on reduction of a dye to a coloured formazan, in cell work by metabolically active cells.
The test system of the next assay is influenza virus A/H3N2. In kind it is cell-based, influenza virus A/Hong Kong/7/87 (H3N2). The note with it: influenza virus A/H3N2 (A/Hong Kong/7/87); microscopy and MTS assay.
A further assay deals with parainfluenza-3 virus. In kind it is cell-based. The note with it: microscopy and MTS assay.
In assay [2] the test system is herpes simplex virus type 2. In kind it is cell-based. The note with it: microscopy and MTS assay.
A further assay deals with Punta Toro virus. In kind it is cell-based. The note with it: microscopy and MTS assay.
In another assay the test system is vaccinia virus. In kind it is cell-based.
For a further assay, the system named is sindbis virus. Type of assay: cell-based. The note with it: microscopy and MTS assay.
In the next assay the test system is influenza virus A/H1N1. Type of assay: cell-based, influenza virus A/Puerto Rico/8/34 (H1N1). The note with it: influenza virus A/H1N1 (A/Puerto Rico/8/34); microscopy and MTS assay.
The subject of assay [3] is respiratory syncytial virus. Type of assay: cell-based. The note with it: microscopy and MTS assay.
Assay [4] concerns vesicular stomatitis virus. Type of assay: cell-based.
Another assay relates to Coxsackievirus B4. In kind it is cell-based. Conditions: microscopy and MTS assay.
For another assay, the system named is feline coronavirus. Type of assay: cell-based. The note with it: microscopy and MTS assay.
Assay [5] relates to herpes simplex virus type 1. Type of assay: cell-based. The note with it: microscopy and MTS assay.
The subject of another assay is influenza virus B. In kind it is cell-based, influenza virus B/Hong Kong/5/72. Conditions: influenza virus B (B/Hong Kong/5/72); microscopy and MTS assay.

The results in this text go back to PMC3217223 (Bioorganic & Medicinal Chemistry, 2009).

Counter-ions that a name gives are not always drawn.

Take `c1ccc(CCNC23CC4CC(CC(C4)O2)C3)cc1` [Compound 2b, N-(2-Phenylethyl)(2-oxaadamant-1-yl)amine hydrochloride]: in [1], the “Trypanocidal activity (in words)” value is given as “no activity”.
Turning to `CN(Cc1ccccc1)C12CC3CC(CC(C3)O1)C2` [Compound 3a, N-Benzyl-N-methyl(2-oxaadamant-1-yl)amine], the “NMDA receptor antagonism (in words)” value with NMDA receptors is “inactive”. Also, in assay [1], the “Trypanocidal activity (in words)” value is “no activity”.
`CN(CCc1ccccc1)C12CC3CC(CC(C3)O1)C2` [Compound 3b, N-Methyl-N-(2-phenylethyl)(2-oxaadamant-1-yl)amine hydrochloride]: the “Trypanocidal activity (in words)” value in assay [1] is listed as “no activity”.
As for `c1ccc(CN(Cc2ccccc2)C23CC4CC(CC(C4)O2)C3)cc1` [Compound 8, N,N-Dibenzyl(2-oxaadamant-1-yl)amine], the “NMDA receptor antagonism (in words)” value in the assay with NMDA receptors was “inactive”. The “Trypanocidal activity (in words)” value in assay [1] is “no activity”.
Turning to `CC12CC3CC(C1)CC(N)(C3)O2` [Compound 10a, (3-Methyl-2-oxaadamant-1-yl)amine hydrochloride], in the assay on NMDA receptors, the “NMDA receptor antagonism (in words)” value was “inactive”.
For `NC12CC3CC(C1)CC(c1ccccc1)(C3)O2` [Compound 10c, (3-Phenyl-2-oxaadamant-1-yl)amine hydrochloride], in the assay on NMDA receptors, the “NMDA receptor antagonism (in words)” value is recorded as “only a weak NMDA receptor antagonist”. For the same compound, the Antiviral activity result in the assay on Reovirus-1 is “None of the tested compounds displayed activity”; with influenza virus A/H3N2, “none of the compounds was found to be active”; in the assay with parainfluenza-3 virus it was “None of the tested compounds displayed activity”; in [2], “None of the tested compounds displayed activity”; in the assay with Punta Toro virus it was “None of the tested compounds displayed activity”; with vaccinia virus, “None of the tested compounds displayed activity”. The Antiviral activity entry was “None of the tested compounds displayed activity” in the assay with sindbis virus; “none of the compounds was found to be active” in the assay with influenza virus A/H1N1; “None of the tested compounds displayed activity” in assay [3]; “None of the tested compounds displayed activity” in [4]; “None of the tested compounds displayed activity” with Coxsackievirus B4; “None of the tested compounds displayed activity” in the assay on feline coronavirus. The values for the Antiviral activity result (in [5]; with influenza virus B) were “None of the tested compounds displayed activity” and “none of the compounds was found to be active”, respectively.
As to `NC12CC3CC(C1)CC(C1CCCCC1)(C3)O2` [Compound 10d, (3-cyclohexyl-2-oxaadamant-1-yl)amine hydrochloride], the Antiviral activity entry with Reovirus-1 is recorded as “None of the tested compounds displayed activity”; in the assay on influenza virus A/H3N2, “none of the compounds was found to be active”; in the assay with parainfluenza-3 virus, “None of the tested compounds displayed activity”; in [2], “None of the tested compounds displayed activity”; in the assay with Punta Toro virus, “None of the tested compounds displayed activity”; with vaccinia virus, “None of the tested compounds displayed activity”. The Antiviral activity entry is reported as “None of the tested compounds displayed activity” in the assay on sindbis virus; “none of the compounds was found to be active” in the assay on influenza virus A/H1N1; “None of the tested compounds displayed activity” in [3]; “None of the tested compounds displayed activity” in [4]; “None of the tested compounds displayed activity” in the assay on Coxsackievirus B4; “None of the tested compounds displayed activity” in the assay with feline coronavirus. Moreover, the Antiviral activity entry in assay [5] was “None of the tested compounds displayed activity”; in the assay on influenza virus B, “none of the compounds was found to be active”.
Regarding `CN(C)C12CC3CC(CC(C)(C3)O1)C2` [Compound 11a, N,N-Dimethyl(3-methyl-2-oxaadamant-1-yl)amine hydrochloride], in the assay with NMDA receptors, the “NMDA receptor antagonism (in words)” value was “inactive”. Further, the “Trypanocidal activity relative to amantadine” value in [1] (compared with amantadine) was “at least 30 times”. Besides, the “Trypanocidal activity relative to rimantadine” value in assay [1] (compared with rimantadine) is on record as “approximately twice”.
Consider `CCN(CC)C12CC3CC(CC(CC)(C3)O1)C2` [Compound 12, N,N-Diethyl(3-ethyl-2-oxaadamant-1-yl)amine hydrochloride], for which, in the assay with NMDA receptors (compared with amantadine), the “Potency as NMDA receptor antagonist relative to amantadine” value is “seven times more potent than amantadine”. Also, the “Potency as NMDA receptor antagonist relative to memantine” value in the assay on NMDA receptors (compared with memantine) is “ten times less potent than memantine”.
`CCC12CC3CC(C1)CC(NCc1ccccc1)(C3)O2` [Compound 13, N-Benzyl(3-ethyl-2-oxaadamant-1-yl)amine hydrochloride]: the “Trypanocidal properties (in words)” value in [1] is “no significant trypanocidal properties”.
Consider `CCC12CC3CC(C1)CC(NC)(C3)O2` [Compound 15, N-Methyl(3-ethyl-2-oxaadamant-1-yl)amine hydrochloride], for which the Antiviral activity result is “None of the tested compounds displayed activity” in the assay with Reovirus-1; “none of the compounds was found to be active” in the assay with influenza virus A/H3N2; “None of the tested compounds displayed activity” with parainfluenza-3 virus; “None of the tested compounds displayed activity” in assay [2]; “None of the tested compounds displayed activity” in the assay with Punta Toro virus; “None of the tested compounds displayed activity” with vaccinia virus. The Antiviral activity entry was “None of the tested compounds displayed activity” with sindbis virus; “none of the compounds was found to be active” in the assay with influenza virus A/H1N1; “None of the tested compounds displayed activity” in assay [3]; “None of the tested compounds displayed activity” in assay [4]; “None of the tested compounds displayed activity” in the assay on Coxsackievirus B4; “None of the tested compounds displayed activity” in the assay with feline coronavirus. Further, the Antiviral activity entry is recorded as “None of the tested compounds displayed activity” in [5] and “none of the compounds was found to be active” with influenza virus B. In addition, in assay [1], the “Trypanocidal properties (in words)” value is “no significant trypanocidal properties”.
